Assay results from ChEMBL document CHEMBL1148393, “SAR studies of dihydro-beta-agarofuran sesquiterpenes as inhibitors of the multidrug-resistance phenotype in a Leishmania tropica line overexpressing a P-glycoprotein-like transporter” (J Med Chem, 2004).

Columns and labels:
Assay type in all cases: functional
Leishmania tropica [1] = assay: Percent growth inhibition of wild type Leishmania tropica at 1 uM
Method in brief: (§1)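 Intrinsic toxicity on the wild-type L. tropica LRC clone, with no DNM present. Log-phase promastigotes were plated at 3 × 10⁵ cells/well in RPMI 1640-modified medium with 20% FBS, with sesquiterpene diluted from DMSO stocks, for 72 h at 28 °C. MTT was added for 4 h, then 20% SDS, and A540 read. Percent growth inhibition is taken against untreated control absorbance.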

Leishmania tropica [2] = assay: Percentage of growth inhibition of multidrug resistance Leishmania tropica Lines at 1 uM.
Method in brief: (§2)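 Log-phase MDR promastigotes were plated at 3 × 10⁵ cells/well in RPMI 1640-modified medium with 20% FBS and 150 µM DNM. Sesquiterpenes (DMSO stocks diluted in medium) were added and cells kept 72 h at 28 °C. MTT was added for 4 h, formazan dissolved in 20% SDS and A540 read. Growth inhibition is relative to DNM-treated controls without modulator.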

Leishmania tropica [3] = assay: Percentage of growth inhibition of wild type Leishmania tropica lines at 3 uM; Value ranges from 0 to 6%; method in brief: as §1
Leishmania tropica [4] = assay: Percentage of growth inhibition of wild type Leishmania tropica lines at 7 uM; Value ranges from 0 to 6%; method in brief: as §1
Leishmania tropica [5] = assay: (§3) Percentage of growth inhibition of wild type Leishmania tropica lines at 15 uM; method in brief: as §1
Leishmania tropica [6] = assay: Percentage of growth inhibition of multidrug resistance Leishmania tropica Lines at 7 uM; Value ranges from 0 to 6%; method in brief: as §2
Leishmania tropica [7] = assay: Percentage of growth inhibition of multidrug resistance Leishmania tropica Lines at 3 uM.; method in brief: as §2
Leishmania tropica [8] = assay: Percentage of growth inhibition of multidrug resistance Leishmania tropica Lines at 15 uM; method in brief: as §2
Leishmania tropica [9] = assay: Percentage of growth inhibition of wild type Leishmania tropica Lines at 7 uM.; method in brief: as §1
Leishmania tropica [10] = assay: Percentage of growth inhibition of wild type Leishmania tropica Lines at 3 uM.; method in brief: as §1
Leishmania tropica [11] = assay: Percentage of growth inhibition of multidrug resistance Leishmania tropica Lines at 15 uM; Value ranges from 0 to 6%; method in brief: as §2
Leishmania tropica [12] = assay: Percentage of growth inhibition of multidrug resistance Leishmania tropica Lines at 3 uM; method in brief: as §2
Leishmania tropica [13] = assay: Percentage of growth inhibition of multidrug resistance Leishmania tropica Lines at 7 uM.; method in brief: as §2
Leishmania tropica [14] = assay: Percentage of growth inhibition of multidrug resistance Leishmania tropica Lines at 1 uM; method in brief: as §2
Leishmania tropica [15] = assay: as §3; remark: listed apart in the source
Method in brief: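 WT L. tropica LRC-strain promastigotes (log phase, RPMI 1640-modified medium + 20% heat-inactivated FBS, 28 °C) seeded at 3 × 10⁵ cells/well and exposed without DNM to sesquiterpenes diluted from DMSO stocks. After 72 h at 28 °C, MTT (5 mg/mL in PBS) was added for 4 h, formazan dissolved in 20% SDS, A540 read. Growth inhibition (%) calculated relative to untreated control absorbance.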

Compound `COc1ccc(C(=O)O[C@@H]2C3C[C@H](OC(=O)c4ccco4)[C@]4(C)[C@@H](OC(C)=O)[C@@H](OC(=O)c5ccccc5)C[C@](C)(O)C24OC3(C)C)cc1` (some centres not stated) has an inhibition at 1 µM (Leishmania tropica [1]) of under 6%, an inhibition at 1 µM (Leishmania tropica [2]) of under 6% and an inhibition at 3 µM (Leishmania tropica [3]) of 6%. The inhibition at 7 µM (Leishmania tropica [4]) was 6%, the inhibition at 15 µM (Leishmania tropica [5]) was under 6% and the inhibition at 7 µM (Leishmania tropica [6]) was 6%. The inhibition at 3 µM (Leishmania tropica [7]) was 6% and the inhibition at 15 µM (Leishmania tropica [8]) was 11.8%.

`CC(=O)O[C@@H]1C2C[C@H](OC(=O)c3ccco3)[C@]3(C)[C@@H](OC(C)=O)[C@@H](OC(=O)c4ccco4)C[C@](C)(O)C13OC2(C)C` (some centres not stated) was tested, and the inhibition at 1 µM (Leishmania tropica [1]) was under 6%, the inhibition at 7 µM (Leishmania tropica [9]) was under 6% and the inhibition at 1 µM (Leishmania tropica [2]) was under 6%. The inhibition at 15 µM (Leishmania tropica [5]) was under 6%, the inhibition at 7 µM (Leishmania tropica [6]) was 6% and the inhibition at 3 µM (Leishmania tropica [10]) was under 6%. The inhibition at 15 µM (Leishmania tropica [11]) was 6% and the inhibition at 3 µM (Leishmania tropica [7]) was 6%.

For `CC(=O)O[C@H]1[C@@H](OC(=O)c2ccccc2)C[C@](C)(O)C23OC(C)(C)C(C[C@H](OC(=O)c4ccco4)[C@]12C)[C@H]3OC(=O)c1ccc([N+](=O)[O-])cc1` (some centres not stated), the inhibition at 3 µM (Leishmania tropica [12]) was 13.5%, the inhibition at 1 µM (Leishmania tropica [1]) was under 6% and the inhibition at 7 µM (Leishmania tropica [13]) was 26.4%. It also gave an inhibition at 1 µM (Leishmania tropica [14]) of 6.4%, an inhibition at 3 µM (Leishmania tropica [3]) of 6% and an inhibition at 7 µM (Leishmania tropica [4]) of 6%. The inhibition at 15 µM (Leishmania tropica [15]) was 10.8% and the inhibition at 15 µM (Leishmania tropica [8]) was 51.1%.

For `CC(=O)OC[C@@]12[C@@H](OC(C)=O)[C@@H](OC(C)=O)[C@@H]3OC(=O)[C@H](C)[C@@H](C)c4ncccc4C(=O)OC[C@@]4(C)OC1([C@H](OC(C)=O)C4[C@H](OC(C)=O)[C@@H]2OC(C)=O)[C@@]3(C)O`, the inhibition at 1 µM (Leishmania tropica [1]) was under 6%, the inhibition at 7 µM (Leishmania tropica [9]) was under 6% and the inhibition at 1 µM (Leishmania tropica [2]) was under 6%. It also gave an inhibition at 15 µM (Leishmania tropica [5]) of under 6%, an inhibition at 7 µM (Leishmania tropica [6]) of 6% and an inhibition at 3 µM (Leishmania tropica [10]) of under 6%. It also gave an inhibition at 15 µM (Leishmania tropica [11]) of 6% and an inhibition at 3 µM (Leishmania tropica [7]) of under 6%.
